Assay results taken from ChEMBL document CHEMBL5236602, “Synthesis and Characterization of NUC-7738, an Aryloxy Phosphoramidate of 3'-Deoxyadenosine, as a Potential Anticancer Agent” (J Med Chem, 2022).

What was measured:
[1] = test system: CCRF-CEM; assay: Cytotoxicity against human CCRF-CEM cells assessed as maximum cell growth inhibition incubated for 72 hrs by MTS assay relative to control; format: functional
Procedure, shortened: (§1)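 Cells from the 20-line panel were seeded the day before dosing, then exposed to compound for 72 h. MTS was added, followed by 4 h at 37 °C, and absorbance was read. Nine serial 3.16-fold dilutions were tested, top 198 μM, in duplicate. MI% is the maximum inhibitory effect across the tested concentration range.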

[2] = test system: K562; assay: Cytotoxicity against human K562 cells assessed as cell death incubated for 72 hrs by MTS assay; format: functional; settings: read-out: LC50 (the source's name)
Procedure, shortened: (§2)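 Contracted MTS assay. Cells seeded the day before treatment and exposed 72 h to nine serial concentrations (3.16-fold steps, top 198 μM), tested in duplicate. MTS added, then 4 h at 37 °C and absorbance read. LC50 is the concentration killing 50% of cells. MI% is the maximum inhibition over the tested range.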

[3] = test system: THP-1; assay: Cytotoxicity against human THP-1 cells assessed as cell death incubated for 72 hrs by MTS assay; format: functional; settings: read-out: LC50 (the source's name); procedure, shortened: as §2
[4] = test system: Jurkat; assay: Cytotoxicity against human Jurkat cells assessed as cell death incubated for 72 hrs by MTS assay; format: functional; settings: read-out: LC50 (the source's name); procedure, shortened: as §2
[5] = test system: RL; assay: Cytotoxicity against human RL cells assessed as cell death incubated for 72 hrs by MTS assay; format: functional; settings: read-out: LC50 (the source's name); procedure, shortened: as §2
[6] = test system: RL; assay: Cytotoxicity against human RL cells assessed as maximum cell growth inhibition incubated for 72 hrs by MTS assay relative to control; format: functional; procedure, shortened: as §1
[7] = Cytotoxicity against human HS 445 cells assessed as cell death incubated for 72 hrs by MTS assay; format: functional; settings: read-out: LC50 (the source's name); procedure, shortened: as §2
[8] = test system: HepG2; assay: Cytotoxicity against human HepG2 cells assessed as maximum cell growth inhibition incubated for 72 hrs by MTS assay relative to control; format: functional; procedure, shortened: as §1
[9] = test system: HT-29; assay: Cytotoxicity against human HT-29 cells assessed as maximum cell growth inhibition incubated for 72 hrs by MTS assay relative to control; format: functional; procedure, shortened: as §1
[10] = test system: MIA PaCa-2; assay: Cytotoxicity against human MIA PaCa-2 cells assessed as maximum cell growth inhibition incubated for 72 hrs by MTS assay relative to control; format: functional; procedure, shortened: as §1
[11] = test system: RL; assay: Potency index, ratio of 3'-Deoxyadenosine LC50 to test compound LC50 for cytotoxicity against human RL cells assessed as cell death incubated for 72 hrs by MTS assay; format: functional
[12] = Prodrug conversion in human K562 cells assessed as fold increase in 3'-dATP level at 50 uM incubated for 2 hrs by LC-MS/MS analysis relative to 3'-Deoxyadenosine; format: ADME, cell-based; settings: k562, 2 h
[13] = Prodrug conversion in human HL-60 cells assessed as fold increase in 3'-dATP level at 50 uM incubated for 2 hrs by LC-MS/MS analysis relative to 3'-Deoxyadenosine; format: ADME, cell-based; settings: hl-60, 2 h
[14] = Prodrug conversion in human RL cells assessed as fold increase in 3'-dATP level at 50 uM incubated for 2 hrs by LC-MS/MS analysis relative to 3'-Deoxyadenosine; format: ADME, cell-based
[15] = Metabolic stability in pooled cryopreserved human hepatocytes assessed as intrinsic clearance measured per 10^6 cells at 1 uM incubated for 60 mins by HPLC-MS/MS analysis; format: ADME, cell-based, Hepatocyte; settings: 1 h
Procedure, shortened: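 Pooled cryopreserved human hepatocytes were thawed, washed and resuspended in Krebs–Henseleit buffer, pH 7.3. Compound was added at 1 μM final and incubated 0 and 60 min at 37 °C/5% CO2. Reactions were stopped with acetonitrile, centrifuged, and the supernatant analysed by HPLC-MS/MS.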

## C[C@@H](NP(=O)(OC[C@@H]1C[C@@H](O)[C@H](n2cnc3c(N)ncnc32)O1)Oc1cccc2ccccc12)C(=O)OCc1ccccc1 (stereo not given in full)
[1]
  Imax: 100%
[2]
  CC50: 4.93 µM
[3]
  CC50: 46.5 µM
[4]
  CC50: 0.9 µM
[5]
  CC50: 1.68 µM
[6]
  Imax: 96%
[7]
  CC50: 10.2 µM
[8]
  Imax: 95%
[9]
  Imax: 98%
[10]
  Imax: 98%
[11]
  RatioLC50: 3
[12]
  fold change (FC): 3
[13]
  fold change (FC): 3
[14]
  fold change (FC): 3
[15]
  CLint: 20.8 µL/min/1e6 cells
